Consider eight molecules from ChEMBL document CHEMBL4138284, “Biomimetic Stereoselective Sulfa-Michael Addition Leads to Platensimycin and Platencin Sulfur Analogues against Methicillin-Resistant Staphylococcus aureus” (J Nat Prod, 2018).

What all share (format): functional
For experiment [1], the system named is Staphylococcus aureus. In words: Antibacterial activity against methicillin-sensitive Staphylococcus aureus isolate 2 incubated overnight by agar dilution method. The essentials: (§1)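 MIC by agar dilution. Strains were grown overnight in LB broth and diluted, then about 10^4 CFU (2 μL spots) were spotted onto LB agar plates containing test compound at 0.5 to 8 μg mL−1 agar. Plates were incubated overnight at 37 °C and inspected for growth. Clinical MSSA and MRSA isolates came from local hospitals.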
(Agar dilution tests growth on a series of plates holding different concentrations.)

For experiment [2], the system named is Staphylococcus aureus. In words: Antibacterial activity against methicillin-resistant Staphylococcus aureus isolate 9 incubated overnight by agar dilution method. The method, boiled down: as §1
Experiment [3] concerns Staphylococcus aureus. In words: Antibacterial activity against methicillin-sensitive Staphylococcus aureus isolate 4 incubated overnight by agar dilution method. The essentials: as §1
For experiment [4], the system named is Staphylococcus aureus. The experiment is described as follows: Antibacterial activity against methicillin-resistant Staphylococcus aureus isolate 7 incubated overnight by agar dilution method. The essentials: as §1
Experiment [5] concerns Staphylococcus aureus. In words: Antibacterial activity against methicillin-sensitive Staphylococcus aureus isolate 1 incubated overnight by agar dilution method. The essentials:
as §1

The subject of experiment [6] is Staphylococcus aureus. The experiment is described as follows: Antibacterial activity against Staphylococcus aureus ATCC 29213 incubated overnight by agar dilution method. The method, boiled down: as §1
The test system of experiment [7] is Staphylococcus aureus. In words: Antibacterial activity against methicillin-resistant Staphylococcus aureus isolate 5 incubated overnight by agar dilution method. The essentials: as §1
Experiment [8] concerns Staphylococcus aureus. The experiment is described as follows: Antibacterial activity against methicillin-resistant Staphylococcus aureus isolate 8 incubated overnight by agar dilution method. The essentials:
as §1

In experiment [9] the test system is Staphylococcus aureus. In words: Antibacterial activity against methicillin-resistant Staphylococcus aureus isolate 10 incubated overnight by agar dilution method. The method, boiled down:
as §1

In experiment [10] the test system is Staphylococcus aureus. In words: Antibacterial activity against methicillin-sensitive Staphylococcus aureus isolate 3 incubated overnight by agar dilution method. The method, boiled down: as §1
Experiment [11] deals with Staphylococcus aureus. The experiment is described as follows: Antibacterial activity against methicillin-resistant Staphylococcus aureus isolate 6 incubated overnight by agar dilution method. The essentials:
as §1

Experiment [12] deals with Staphylococcus aureus. In words: Antibacterial activity against methicillin-resistant Staphylococcus aureus isolate 11 incubated overnight by agar dilution method. The essentials:
as §1

Molecules are shown by their SMILES. Values after ≈ are worked out from the molar mass of the structure shown.

Consider `C[C@]12C[C@]34C[C@@H]1C[C@H](O2)[C@H]3[C@](C)(CCC(=O)Nc1c(O)ccc(C(=O)O)c1O)C(=O)C[C@@H]4SC(=O)c1cc(C(F)(F)F)cc(C(F)(F)F)c1`, for which the MIC came to 1 µg/mL (≈ 1.4 µM) in experiment [1]; 1 µg/mL (≈ 1.4 µM) in [2]; 1 µg/mL (≈ 1.4 µM) in experiment [3]; 2 µg/mL (≈ 2.79 µM) in [4]; 1 µg/mL (≈ 1.4 µM) in experiment [5]; 1 µg/mL (≈ 1.4 µM) in experiment [6]. Moreover, the MIC in experiment [7], in [8], in [9], in [10] and in experiment [11] was 1 µg/mL (≈ 1.4 µM) throughout.

Regarding `C[C@]12C[C@]34C[C@@H]1C[C@H](O2)[C@H]3[C@](C)(CCC(=O)Nc1c(O)ccc(C(=O)O)c1O)C(=O)C[C@@H]4SC(=O)c1cccs1`, the MIC in experiment [1] is 1 µg/mL (≈ 1.71 µM); in experiment [2], 1 µg/mL (≈ 1.71 µM); in [3], 1 µg/mL (≈ 1.71 µM); in experiment [4], 8 µg/mL (≈ 13.7 µM); in [5], 1 µg/mL (≈ 1.71 µM); in experiment [6], 2 µg/mL (≈ 3.41 µM). Besides, the MIC in experiment [7] is 2 µg/mL (≈ 3.41 µM); in experiment [8], 2 µg/mL (≈ 3.41 µM); in experiment [9] it was 1 µg/mL (≈ 1.71 µM); in experiment [10] it was 1 µg/mL (≈ 1.71 µM); in [11] it was 2 µg/mL (≈ 3.41 µM); in experiment [12], 1 µg/mL (≈ 1.71 µM).

Take `C[C@]12C[C@]34C[C@@H]1C[C@H](O2)[C@H]3[C@](C)(CCC(=O)Nc1c(O)ccc(C(=O)O)c1O)C(=O)C[C@@H]4SC(=O)c1ccc(Cl)cc1`: the MIC in experiment [1], in [2], in [3], in experiment [4], in experiment [5] and in experiment [6] was 1 µg/mL (≈ 1.63 µM) each time. Moreover, the MIC turned out to be 1 µg/mL (≈ 1.63 µM) in [7]; 1 µg/mL (≈ 1.63 µM) in experiment [8]; 1 µg/mL (≈ 1.63 µM) in experiment [9]; 1 µg/mL (≈ 1.63 µM) in experiment [10]; 1 µg/mL (≈ 1.63 µM) in experiment [11]; 2 µg/mL (≈ 3.26 µM) in experiment [12].

With `C[C@]12C[C@]34C[C@@H]1C[C@H](O2)[C@H]3[C@](C)(CCC(=O)Nc1c(O)ccc(C(=O)O)c1O)C(=O)C[C@@H]4SC(=O)c1ccc(C(F)(F)F)cc1`, the MIC in [1] is 1 µg/mL (≈ 1.54 µM); in experiment [2] it was 1 µg/mL (≈ 1.54 µM); in experiment [3] it was 1 µg/mL (≈ 1.54 µM); in experiment [4] it was 2 µg/mL (≈ 3.09 µM); in experiment [5], 0.5 µg/mL (≈ 0.772 µM); in experiment [6], 1 µg/mL (≈ 1.54 µM). Also, the MIC in [7] was 2 µg/mL (≈ 3.09 µM); in [8], 1 µg/mL (≈ 1.54 µM); in experiment [9] it was 1 µg/mL (≈ 1.54 µM); in experiment [10] it was 1 µg/mL (≈ 1.54 µM); in experiment [11], 1 µg/mL (≈ 1.54 µM); in experiment [12], 2 µg/mL (≈ 3.09 µM).

Turning to `C[C@]12C[C@]34C[C@@H]1C[C@H](O2)[C@H]3[C@](C)(CCC(=O)Nc1c(O)ccc(C(=O)O)c1O)C(=O)C[C@@H]4SC(=O)c1ccc(Br)cc1`, the minimal inhibitory concentration (MIC) in experiment [1], in [2], in [3], in experiment [4], in experiment [5] and in experiment [6] was 1 µg/mL (≈ 1.52 µM) each time. Besides, the MIC in [7] stood at 2 µg/mL (≈ 3.04 µM); in [8] it was 1 µg/mL (≈ 1.52 µM); in experiment [9], 1 µg/mL (≈ 1.52 µM); in [10] it was 1 µg/mL (≈ 1.52 µM); in experiment [11], 1 µg/mL (≈ 1.52 µM); in [12], 2 µg/mL (≈ 3.04 µM).

In the case of `C[C@]12C[C@]34C[C@@H]1C[C@H](O2)[C@H]3[C@](C)(CCC(=O)Nc1c(O)ccc(C(=O)O)c1O)C(=O)C[C@@H]4SC(=O)c1ccccc1C(F)(F)F`, the MIC in [1] came out at 1 µg/mL (≈ 1.54 µM); in experiment [2], 1 µg/mL (≈ 1.54 µM); in experiment [3], 1 µg/mL (≈ 1.54 µM); in experiment [4], 2 µg/mL (≈ 3.09 µM); in experiment [5], 1 µg/mL (≈ 1.54 µM); in experiment [6], 2 µg/mL (≈ 3.09 µM). Also, the MIC in [7] was 1 µg/mL (≈ 1.54 µM); in experiment [8], 1 µg/mL (≈ 1.54 µM); in experiment [9], 1 µg/mL (≈ 1.54 µM); in [10] it was 1 µg/mL (≈ 1.54 µM); in [11], 1 µg/mL (≈ 1.54 µM); in [12], 4 µg/mL (≈ 6.18 µM).

In the case of `C[C@]12C[C@]34C[C@@H]1C[C@H](O2)[C@H]3[C@](C)(CCC(=O)Nc1c(O)ccc(C(=O)O)c1O)C(=O)C[C@@H]4SC(=O)c1ccc2ccccc2c1`, the MIC in [1] was 0.5 µg/mL (≈ 0.794 µM); in [2], 1 µg/mL (≈ 1.59 µM); in experiment [3] it was 0.5 µg/mL (≈ 0.794 µM); in [4], 4 µg/mL (≈ 6.35 µM); in [5], 1 µg/mL (≈ 1.59 µM); in experiment [6] it was 2 µg/mL (≈ 3.18 µM). Besides, the MIC in [7] was found to be 2 µg/mL (≈ 3.18 µM); in experiment [8] it was 1 µg/mL (≈ 1.59 µM); in experiment [9], 1 µg/mL (≈ 1.59 µM); in experiment [10], 0.5 µg/mL (≈ 0.794 µM); in experiment [11] it was 1 µg/mL (≈ 1.59 µM); in [12], 4 µg/mL (≈ 6.35 µM).

As to `C[C@]12C[C@]34C[C@@H]1C[C@H](O2)[C@H]3[C@](C)(CCC(=O)Nc1c(O)ccc(C(=O)O)c1O)C(=O)C[C@@H]4SC(=O)c1cccc(F)c1`, the MIC came to 1 µg/mL (≈ 1.67 µM) in experiment [1]; 1 µg/mL (≈ 1.67 µM) in experiment [2]; 1 µg/mL (≈ 1.67 µM) in [3]; 2 µg/mL (≈ 3.35 µM) in [4]; 1 µg/mL (≈ 1.67 µM) in [5]; 2 µg/mL (≈ 3.35 µM) in [6]. The MIC in experiment [7] came to 1 µg/mL (≈ 1.67 µM); in experiment [8], 1 µg/mL (≈ 1.67 µM); in experiment [9], 1 µg/mL (≈ 1.67 µM); in experiment [10] it was 1 µg/mL (≈ 1.67 µM); in experiment [11] it was 1 µg/mL (≈ 1.67 µM); in experiment [12] it was 2 µg/mL (≈ 3.35 µM).

For orientation: MIC means the lowest concentration found to suppress growth.
